Screens from PubChem BioAssay.
Most compounds without a hit are left out; they make up all but 2.5% or so of the library.
SENP1 FRET inh = blocks the human SENP1 SUMO protease catalytic domain; Q9P0U3; recombinant SENP1 catalytic domain, CyPet-SUMO1-YPet FRET cleavage; inhibition, % at 10 µM; hit rate 0.21% among 360,000; AID 624204;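 active means inhibition at least 30% at 10 µM, raw YFP signal under a set limit, fluorescence ratio 0.5 to 1.5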
Target sequence (Q9P0U3 419-644 limits assumed): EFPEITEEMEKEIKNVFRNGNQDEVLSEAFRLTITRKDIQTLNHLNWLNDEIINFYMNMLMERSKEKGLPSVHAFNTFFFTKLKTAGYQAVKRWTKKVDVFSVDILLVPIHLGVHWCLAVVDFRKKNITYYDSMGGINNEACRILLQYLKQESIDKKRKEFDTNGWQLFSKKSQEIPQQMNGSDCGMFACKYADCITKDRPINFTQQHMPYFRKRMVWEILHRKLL
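Material: hSENP1 catalytic domain, recombinant; medium: Tris pH 8 with BME, BSA, NP40 and catalase; compound: single concentration of 10 µM compound, 0.5% DMSO final; technique: FRET read of cyan and yellow fluorescence; timing: 50 min enzyme reaction, room temperature, light-protected; reagent: SFCypet-SUMO1-SFYpet substrate at 25 nM; control set: no-enzyme low, enzyme-DMSO high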
SENP6 inh = SENP6 protease inhibition; hit rate 1.8% among 330,000; Recombinant SENP6 catalytic domain, aminoluciferin luminescence; inhibition, % at 10 µM; Q9GZR1;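 active means inhibition above about 50% at the single tested dose, limit read from the data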
SENP8 block-1 = inhibitors of human SENP8 protease; hit rate 0.64% among 360,000; inhibition, % at 20 µM; AID 602440; recombinant SENP8, Nedd8 substrate fluorescence; in the data active means inhibition mostly above about 40%, no sharp cut-off; inactive means mostly below about 27%
SENP8 block-2 = inhibitors of human SENP8 protease; Q96LD8; purified SENP8, Z-RLRGG-aminoluciferin cleavage, luminescence; inhibition, % at 10 µM; hit rate 1.2% among 330,000; in the data active means inhibition above about 50%
SENP7 inh = inhibitors of human SENP7 protease | recombinant SENP7, Z-RLRGG-aminoluciferin luminescence, 40 min | inhibition, % at 5 µM | hit rate 1.5% among 330,000;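 active means inhibition above about 50% at the single test dose, limit read from the data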
Target sequence (Q9BQF6 706-1050 limits assumed): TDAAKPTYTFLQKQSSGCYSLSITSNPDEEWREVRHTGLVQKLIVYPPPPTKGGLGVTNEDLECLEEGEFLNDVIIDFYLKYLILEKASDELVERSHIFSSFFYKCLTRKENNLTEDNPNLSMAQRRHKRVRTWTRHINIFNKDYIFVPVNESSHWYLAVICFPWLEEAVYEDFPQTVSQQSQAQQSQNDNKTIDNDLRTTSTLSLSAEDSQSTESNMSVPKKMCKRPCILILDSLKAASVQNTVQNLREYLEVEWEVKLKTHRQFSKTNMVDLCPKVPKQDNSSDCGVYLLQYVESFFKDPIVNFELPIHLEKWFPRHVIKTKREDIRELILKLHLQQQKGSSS
SENP8 confirm = human SENP8 inhibition, confirmed; shares compounds with SENP7 inh; Recombinant SENP8, Z-RLRGG-aminoluciferin luminescence, 60 min; inhibition, % at 12.5 µM; hit rate 40% among 6,200; AID 488912;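 active means mean inhibition across replicates above about 50%, limit read from the data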
SENP6 conf = confirmation of human SENP6 protease inhibitors | shares compounds with SENP7 inh | AID 488915 | inhibition, % at 12.5 µM | hit rate 58% among 6,200 | recombinant SENP6, Z-RLRGG-aminoluciferin luminescence
SENP7 conf = human SENP7 inhibition, confirmed. AID 488917. hit rate 69% among 6,200. shares compounds with SENP7 inh. recombinant SENP7, Z-RLRGG-aminoluciferin luminescence, 40 min. inhibition, % at 12.5 µM
Casp3 select = caspase-3 inhibition (SENP selectivity assay). shares compounds with SENP7 inh. purified caspase-3, Z-DEVD-aminoluciferin luminescence, 60 min. inhibition, % at 12.5 µM. hit rate 60% among 6,200. AID 488918;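 active means mean inhibition above about 50%, limit read from the data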
SENP luc ctr = luminescence interference (SENP counter-screen); shares compounds with SENP7 inh; Pre-incubated SENP8/Z-RLRGG-aminoluciferin, luciferase luminescence interference; inhibition, % at 12.5 µM; hit rate 39% among 6,200; AID 488919;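 active means mean inhibition above about 50% when retested at one dose, limit read from the data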
Large screens that a line does not name were inactive (follow-up assays come after a bar, where shown).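 How the source made its calls, unless noted: active means mean inhibition above about 50% in the one-dose retest (limit read from the data); inactive means the rest.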

COc1cccc(C(=O)Nc2nnc(-c3cccs3)s2)c1	SENP6 inh 53, SENP7 inh 53 | SENP8 confirm inactive | SENP6 conf inactive | SENP7 conf inactive | Casp3 select inactive | SENP luc ctr inactive
O=C1CCSC2=C1SCc1sccc12	none (no result: SENP6 inh, SENP8 block-2, SENP7 inh)
CN1C=CC(=C[N+](=O)[O-])N(C)C1=O	none (no result: SENP6 inh, SENP8 block-2, SENP7 inh)
CC(C)OCCCNC(=O)C(Cc1ccccc1)NS(=O)(=O)c1ccc2c(c1)CCC(=O)N2 (stereo not given)	none
CCC(=O)Nc1cnc(NC(=O)c2cccc(F)c2)cc1C	SENP6 inh 58, SENP7 inh 59 | SENP8 confirm inactive | SENP6 conf inactive | SENP7 conf 78 | Casp3 select 83 | SENP luc ctr inactive
O=C(NC(=S)N1CCN(c2nc(-c3ccccc3)cs2)CC1)c1cncc(Br)c1	none
CCc1cc(=O)oc2c3c(cc(OCC(=O)NCc4ccncc4)c12)OC(C)(C)CC3	SENP6 inh 52 | SENP8 confirm inactive | SENP6 conf inactive | SENP7 conf inactive | Casp3 select inactive | SENP luc ctr inactive
COCCNC(=O)c1c(CS(=O)(=O)c2ccccc2)noc1C(=O)NCc1ccccc1	none
O=[N+]([O-])c1ccc(N/N=C/c2cccc(O)c2O)cc1	SENP6 inh 78.4, SENP8 block-2 58.5 | SENP8 confirm inactive | SENP6 conf inactive | SENP7 conf 84.3 | Casp3 select inactive | SENP luc ctr 67.5
Cc1cc(Cl)cc2sc(NC(=O)c3ccco3)nc12	none
Cn1c(=NC(=O)c2ccccc2[N+](=O)[O-])sc2cccc(F)c21	SENP7 inh 77 | SENP8 confirm inactive | SENP6 conf inactive | SENP7 conf inactive | Casp3 select inactive | SENP luc ctr inactive
Cc1[nH]c2ccc(C(=O)OC(C)C(=O)NC3(C#N)CCCCC3)cc2c1C (stereo not given)	none
CN=c1scc(C)n1/N=C/c1ccc(O)cc1O	SENP6 inh 77.9, SENP8 block-2 76.5, SENP7 inh 77.5 | SENP8 confirm 90.3 | SENP6 conf 88.3 | SENP7 conf 99.1 | Casp3 select 88.0 | SENP luc ctr 85.6
CC(N=Cc1cc([N+](=O)[O-])ccc1O)c1ccccc1 (stereo not given)	none
Cc1ccccc1C(=O)Oc1ccc2ccc(O)cc2c1	SENP6 inh 72.9, SENP8 block-2 59.1, SENP7 inh 58.5 | SENP8 confirm inactive | SENP6 conf 76.0 | SENP7 conf 84.5 | Casp3 select inactive | SENP luc ctr inactive
Cc1cc(C)c2nc(NC(=O)c3ccco3)sc2c1	SENP6 inh 76.5, SENP8 block-2 80.2, SENP7 inh 80.2 | SENP8 confirm inactive | SENP6 conf 72.9 | SENP7 conf 91.7 | Casp3 select 60.7 | SENP luc ctr inactive
O=C(C1CCC(C(=O)N2CCc3ccccc32)CC1)N1CCc2ccccc21 (stereo not given)	none
COc1c(C)cc(C(=O)C2CCCN(S(=O)(=O)N(C)C)C2)cc1C (stereo not given)	none
CCCn1nnnc1NC(=O)COc1ccc(Br)cc1	none
CN1CCN(C(=O)CC2(CC(=O)O)CCCC2)CC1	none
COCc1nc2ccccc2n1CCc1ccccc1	none
Cc1cccc(-c2nc3sc(C)cc3c(=O)o2)c1	none
CC(c1ccccc1)N1C(=O)c2ccc(C(=O)Nc3ccccc3C(=O)O)cc2C1=O (stereo not given)	SENP6 inh 70, SENP8 block-2 68 | SENP8 confirm 76 | SENP6 conf 71 | SENP7 conf 85 | Casp3 select inactive | SENP luc ctr 77
O=C(NCCc1ccccc1)c1ccc2c(c1)OCCO2	SENP6 inh 72, SENP7 inh 80 | SENP8 confirm 73 | SENP6 conf 70 | SENP7 conf 89 | Casp3 select 87 | SENP luc ctr 75
O=C(Cn1nc(-c2ccccc2)oc1=O)OCC(=O)c1ccc(F)c(F)c1	none
CCN(C(=O)COC(=O)c1ccc(Br)o1)C1CCCCC1	none
O=C(O)c1cc(N/N=C/C(Cl)=C/c2ccccc2)ccc1Cl	SENP6 inh 88, SENP8 block-2 96, SENP7 inh 89 | SENP8 confirm 98 | SENP6 conf 99 | SENP7 conf 101 | Casp3 select inactive | SENP luc ctr 97
O=C(Nc1ccc(O)cc1C(=O)O)c1ccc2c(c1)C(=O)N(Cc1ccco1)C2=O	none
O=c1c2ccccc2nnn1CSc1ccccc1	SENP6 inh 87, SENP8 block-2 75, SENP7 inh 78 | SENP8 confirm 81 | SENP6 conf 81 | SENP7 conf 96 | Casp3 select 88 | SENP luc ctr 85
Clc1ccc(-c2nnc(-c3ccccc3)o2)c(Cl)c1	SENP6 inh 96.0, SENP8 block-2 90.2, SENP7 inh 97.0 | SENP8 confirm 84.8 | SENP6 conf 86.6 | SENP7 conf 94.9 | Casp3 select 87.5 | SENP luc ctr inactive
CCOCCn1c(=O)c2c(nc3n2CCCN3CCc2ccccc2)n(C)c1=O	none
Cn1cccc1C(=O)NC(=O)COC(=O)C12CC3CC(CC(O)(C3)C1)C2	SENP6 inh 54, SENP7 inh 62 | SENP8 confirm 62 | SENP6 conf 58 | SENP7 conf 82 | Casp3 select 84 | SENP luc ctr inactive
O=C(NCCOc1ccccc1)c1ccc2n[nH]nc2c1	SENP6 inh 58, SENP8 block-2 50 | SENP8 confirm 68 | SENP6 conf 68 | SENP7 conf 87 | Casp3 select 87 | SENP luc ctr 72
O=C(c1ccccc1F)c1cc2c(cc1[N+](=O)[O-])OCCO2	none
CN(C)S(=O)(=O)Nc1cc(Cl)cc(Cl)c1	none
Cc1cccc(NC(=S)NNC(=O)c2sccc2C)c1	SENP6 inh 82.9, SENP7 inh 64.6 | SENP8 confirm 56.3 | SENP6 conf 56.1 | SENP7 conf 74.9 | Casp3 select 67.4 | SENP luc ctr 63.5
Cc1ccc(Nc2n[nH]c(C)c2[N+](=O)[O-])cc1C	SENP6 inh 58.5 | SENP8 confirm inactive | SENP6 conf inactive | SENP7 conf 83.7 | Casp3 select 52.6 | SENP luc ctr inactive
